Reference: ChEMBL document CHEMBL4043263, “Identification of selective 8-(piperidin-4-yloxy)quinoline sulfone and sulfonamide histamine H1 receptor antagonists for use in allergic rhinitis” (Bioorg Med Chem Lett, 2017)
One block for each molecule: values may come before it.

What was measured:
[1] = Dissociation constant, pKa of the compound; format: physicochemical
[2] = Drug level in CD Sprague-Dawley rat brain at 1 mg/kg, iv administered via bolus dose measured after 5 mins by LC-MS/MS analysis; format: ADME, organism-based; settings: read-out: Drug uptake
Outline: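 Rats given a 1 mg/kg intravenous bolus; brain and blood sampled 5 min later. Reported as mean brain concentration (ng/g tissue) and brain:blood ratio.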

[3] = Ratio of drug level in brain to blood in CD Sprague-Dawley rat at 1 mg/kg, iv administered via bolus dose after 5 mins by LC-MS/MS analysis; format: ADME, organism-based; settings: brain and blood
Outline: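 Rats received a single intravenous bolus at 1 mg/kg. Brain and blood samples were taken 5 min after dosing. Brain concentration was expressed as ng/g tissue, and the brain:blood concentration ratio was calculated.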

[4] = Bioavailability in CD Sprague-Dawley rat at 2 mg/kg, sc by LC-MS/MS analysis; format: ADME, organism-based; settings: in vivo
Outline: (§1)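 Single rat dosed subcutaneously at 2 mg/kg in DMSO–PEG 200–water (5:45:50). Bioavailability estimated against intravenous data.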

[5] = in vivo; settings: CD Sprague-Dawley, rat, brain and blood, po, 300 mg/kg
[6] = Drug uptake in arterial blood of ovalbumin-sensitized guinea pig model of histamine-induced allergic rhinitis at 1 mg/ml administered intranasally pretreated for 24 hrs followed by histamine challenge after 30 mins post atropine monohydrate hemisulfate addition; format: ADME, tissue-based, Cavia porcellus; settings: in vivo, inhaled_or_intranasal, 0.5 h
Outline: (§2)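 Arterial blood taken from guinea pigs immediately after nasal congestion was assessed, 4 or 25 h after an intranasal dose of 1 mg/mL solution (25 µL/nostril).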

[7] = Volume of distribution at steady state in Beagle dog at 0.5 mg/kg, iv administered via bolus dose or 1 mg/kg, po administered via gavage by LC-MS/MS analysis; format: ADME, organism-based, Canis lupus familiaris; settings: in vivo, read-out: Vdss
[8] = Drug excretion in Beagle dog urine at 1 mg/kg, iv administered via bolus dose by LC-MS/MS analysis
[9] = Drug level in CD Sprague-Dawley rat brain at 300 mg/kg, po measured after 30 mins by LC-MS/MS analysis; format: ADME, organism-based; settings: read-out: Drug uptake
Outline: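 Rats given a single 300 mg/kg oral dose; brain and blood sampled 30 min later. Reported as brain concentration (ng/g) and brain:blood ratio.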

[10] = Drug level in blood of ovalbumin-sensitized guinea pig model of histamine-induced allergic rhinitis; format: ADME, tissue-based, Cavia porcellus; settings: read-out: Drug uptake; outline: as §2
[11] = Volume of distribution at steady state in CD Sprague-Dawley rat at 1 mg/kg, iv or 3 mg/kg, po by LC-MS/MS analysis; format: ADME, organism-based; settings: in vivo, read-out: Vdss
Outline: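 CD rats (n=4) received a 1 mg/kg intravenous dose of the dihydrochloride salt as a solution in H2O–PEG200–DMSO (50:45:5). Steady-state volume of distribution was taken from the intravenous blood profile and reported as the mean.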

[12] = Blood clearance in Beagle dog at 0.5 mg/kg, iv administered via bolus dose or 1 mg/kg, po administered via gavage by LC-MS/MS analysis; format: ADME, organism-based, Canis lupus familiaris
[13] = AUC (0 to last) in CD Sprague-Dawley rat at 3 mg/kg, po by LC-MS/MS analysis
[14] = Elimination half life in Beagle dog at 0.5 mg/kg, iv administered via bolus dose or 1 mg/kg, po administered via gavage by LC-MS/MS analysis; format: ADME, organism-based, Canis lupus familiaris; settings: in vivo, read-out: beta t1/2 (converted)
[15] = Elimination half life in CD Sprague-Dawley rat at 1 mg/kg, iv by LC-MS/MS analysis; format: ADME, organism-based; settings: in vivo, read-out: beta t1/2 (converted)
Outline: (§3)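 CD rats dosed intravenously at 1 mg/kg (n=4) or orally at 3 mg/kg (n=3) as a solution in H2O–PEG200–DMSO (50:45:5). Blood clearance reported as mean and as % of liver blood flow; half-life taken from intravenous data.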

[16] = test system: Liver; test: Drug metabolism in rat liver microsomes; format: ADME, microsome
Outline: (§4)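 Intrinsic clearance measured in vitro with liver microsomes from mouse, rat, dog and human; expressed as mL/min/g tissue.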

[17] = Drug excretion in Beagle dog urine at 1 mg/kg, po administered via gavage by LC-MS/MS analysis; format: ADME, organism-based, Canis lupus familiaris; settings: read-out: Drug excretion
Outline: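 Parent compound measured in urine of dogs after intravenous (1 mg/kg) or oral dosing; expressed as % of dose.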

[18] = Oral bioavailability in Beagle dog at 1 to 2 mg/kg administered via gavage by LC-MS/MS analysis; format: ADME, organism-based, Canis lupus familiaris; settings: in vivo
Outline: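 Beagle dogs given oral doses of 1 mg/kg (n=2) or 2 mg/kg (n=2) in H2O–PEG200–DMSO (50:45:5). Bioavailability is the mean of the four animals, referenced to a 1 mg/kg intravenous dose.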

[19] = test system: Rattus norvegicus; test: Blood clearance in CD Sprague-Dawley rat at 1 mg/kg, iv or 3 mg/kg, po by LC-MS/MS analysis relative to liver blood flow; format: ADME, organism-based; settings: in vivo; outline: as §3
[20] = Permeability in MDCK cells; format: ADME, cell-based, Canis lupus familiaris; settings: dog, read-out: permeability
Outline: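 Permeability measured across MDCK cell monolayers, reported in nm/s; n=3.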

[21] = Drug metabolism in human hepatocytes assessed as M11 formation by mass spectrometric analysis; format: ADME, cell-based, Hepatocyte
[22] = Oral bioavailability in CD Sprague-Dawley rat at 10 mg/kg by LC-MS/MS analysis; format: ADME, organism-based; settings: in vivo
Outline: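 Three rats dosed orally at 10 mg/kg in 0.5% hydroxypropylmethyl cellulose. Bioavailability is a lower-bound estimate because the terminal phase was poorly defined.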

[23] = Drug uptake in arterial blood of ovalbumin-sensitized guinea pig model of histamine-induced allergic rhinitis at 1 mg/ml administered intranasally pretreated for 4 hrs followed by histamine challenge after 30 mins post atropine monohydrate hemisulfate addition; format: ADME, tissue-based, Cavia porcellus; settings: in vivo, inhaled_or_intranasal, 0.5 h; outline: as §2
[24] = test system: Liver; test: Drug metabolism in human liver microsomes; format: ADME, microsome; outline: as §4
[25] = test system: Liver; test: Drug metabolism in dog liver microsomes; format: ADME, Canis lupus familiaris, microsome; outline: as §4
[26] = Blood clearance in CD Sprague-Dawley rat at 1 mg/kg, iv or 3 mg/kg, po by LC-MS/MS analysis; format: ADME, organism-based; outline: as §3
[27] = Drug metabolism in human hepatocytes assessed as M26 formation by mass spectrometric analysis; format: ADME, cell-based, Hepatocyte
[28] = Drug metabolism in human hepatocytes assessed as M24 formation by mass spectrometric analysis; format: ADME, cell-based, Hepatocyte
[29] = test system: Canis familiaris; test: Blood clearance in Beagle dog at 0.5 mg/kg, iv administered via bolus dose or 1 mg/kg, po administered via gavage by LC-MS/MS analysis relative to liver blood flow; format: ADME, organism-based, Canis lupus familiaris; settings: in vivo
[30] = Drug metabolism in human hepatocytes assessed as M19 formation by mass spectrometric analysis; format: ADME, cell-based, Hepatocyte
[31] = test system: Liver; test: Drug metabolism in mouse liver microsomes; format: ADME, microsome; outline: as §4
[32] = Bioavailability in sc dosed CD Sprague-Dawley rat by LC-MS/MS analysis; format: ADME, organism-based; settings: in vivo; outline: as §1
[33] = Drug absorption in CD Sprague-Dawley rat hepatic portal vein at 3 mg/kg, po; format: ADME, organism-based; settings: read-out: Drug absorption
Outline: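 Rats given 3 mg/kg orally; the fraction of dose absorbed into the hepatic portal vein was calculated.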

[34] = Drug metabolism in human hepatocytes assessed as M15 formation by mass spectrometric analysis; format: ADME, cell-based, Hepatocyte

SMILES: CCCCc1cc(OC2CCN(CCCS(=O)(=O)C(C)(C)C)CC2)c2ncccc2c1
concentration at 5 min [2]: 133 ng/g
Kp at 5 min [3]: 0.77
pKa [1]: 8

SMILES: CCCCc1cc(OC2CCN(CCS(=O)(=O)CC)CC2)c2ncccc2c1
pKa [1]: 6.5

Further lines, with some results ahead:

pKa [1]: 8.5
SMILES: CCCCc1cc(OC2CCN(CCCNS(=O)(=O)CC)CC2)c2ncccc2c1

bioavailability [4]: 45%
Kp at 0.5 h [5]: 11
Vd [7]: 4.5 L/kg
dose excreted [8]: < 1%
concentration at 0.5 h [9]: 14500 ng/g
Vd [11]: 4.2 L/kg
clearance [12]: 20 mL/min/kg
AUC(0-t) [13]: 62 ng·h/mL
half-life [14]: 3.8 h
half-life [15]: 1.8 h
Drug metabolism [16]: 2.9 mL/min/g
concentration at 5 min [2]: 26 ng/g
dose excreted [17]: < 0.1%
bioavailability [18]: 5%
CL [19]: 45%
Papp [20]: 5.2 ×10⁻⁶ cm/s
Drug metabolism [21]: Metabolite_Detected
bioavailability [22]: 4 to 9%
Drug metabolism [24]: 1.4 mL/min/g
Drug metabolism [25]: 3.6 mL/min/g
clearance [26]: 38 mL/min/kg
Drug metabolism [27]: Metabolite_Detected
Drug metabolism [28]: Metabolite_Detected
Kp at 5 min [3]: 0.1
CL [29]: 65%
Drug metabolism [30]: Metabolite_Detected
Drug metabolism [31]: 3.7 mL/min/g
bioavailability [32]: 45%
Fa [33]: 13 to 16%
Drug metabolism [34]: Metabolite_Detected
SMILES: CCCCc1cc(OC2CCN(CCCCNS(=O)(=O)CC)CC2)c2ncccc2c1.Cl.Cl
Drug uptake [6]: Active
concentration [10]: 7 nM
Drug uptake [23]: Active

AUC(0-t) [13]: 568 ng·h/mL
concentration at 5 min [2]: 62 ng/g
Kp at 5 min [3]: 0.09
pKa [1]: 7.9
SMILES: CCCCc1cc(OC2CCN(CCCS(=O)(=O)CC)CC2)c2ncccc2c1.Cl.Cl
